In brackets after ≈: the same amount, converted by molar mass.
Legend:
Staphylococcus aureus [1] = test: Antibacterial activity against heterogeneous vancomycin-intermediate Staphylococcus aureus Mu3 harboring intact graR gene after 24 hrs by agar dilution method; type: functional; conditions: Mu3, 24 h
Procedure, shortened: (§1)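 Host carries shuttle vector pYT3, either empty or carrying PCR-cloned graR (SA0614) from N315 (intact) or Mu50 (N197S mutant), introduced by electroporation and sequence-verified. MICs were determined by agar dilution per CLSI, with vancomycin MIC in BHI agar. Glycopeptides and daptomycin were tested at 1-mg/liter linear steps, oxacillin by twofold dilutions. Plates were read at 24 h and 48 h.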

Staphylococcus aureus [2] = test: Antibacterial activity against vancomycin-susceptible Staphylococcus aureus N315 harboring mutated graR gene after 48 hrs by agar dilution method; type: functional; conditions: N315, 48 h; procedure, shortened: as §1
Staphylococcus aureus [3] = test: Antibacterial activity against heterogeneous vancomycin-intermediate Staphylococcus aureus Mu3 harboring shuttle vector pYT3 after 48 hrs by agar dilution method; type: functional; conditions: Mu3, 48 h; procedure, shortened: as §1
Staphylococcus aureus [4] = test: Antibacterial activity against graSR gene knockout vancomycin-susceptible Staphylococcus aureus N315 after 48 hrs by agar dilution method; type: functional; conditions: N315, 48 h
Procedure, shortened: (§2)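 Agar dilution MICs per CLSI, with vancomycin MIC in BHI agar. Vancomycin, teicoplanin and daptomycin were tested at linear 1-mg/liter concentration steps; oxacillin was tested by twofold dilutions. Plates were read at 24 h and again at 48 h so a slow-growing resistant subpopulation would not be missed. graSR-null mutants were made by allelic exchange, replacing graSR with a cat cassette.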

Staphylococcus aureus [5] = test: Antibacterial activity against graSR gene knockout heterogeneous vancomycin-intermediate Staphylococcus aureus Mu3 after 48 hrs by agar dilution method; type: functional; conditions: Mu3, 48 h; procedure, shortened: as §2
Staphylococcus aureus [6] = test: Antibacterial activity against vancomycin-susceptible Staphylococcus aureus N315 harboring intact graR gene after 48 hrs by agar dilution method; type: functional; conditions: N315, 48 h; procedure, shortened: as §1
Staphylococcus aureus [7] = test: Antibacterial activity against mutated graSR gene knockout vancomycin-susceptible Staphylococcus aureus N315 after 24 hrs by agar dilution method; type: functional; conditions: N315, 24 h; procedure, shortened: as §2
Staphylococcus aureus [8] = test: Antibacterial activity against vancomycin-susceptible Staphylococcus aureus N315 harboring mutated graR gene after 24 hrs by agar dilution method; type: functional; conditions: N315, 24 h; procedure, shortened: as §1
Staphylococcus aureus [9] = test: Antibacterial activity against vancomycin-susceptible Staphylococcus aureus N315 harboring shuttle vector pYT3 after 48 hrs by agar dilution method; type: functional; conditions: N315, 48 h; procedure, shortened: as §1
Staphylococcus aureus [10] = test: Antibacterial activity against graSR gene knockout heterogeneous vancomycin-intermediate Staphylococcus aureus Mu3 after 24 hrs by agar dilution method; type: functional; conditions: Mu3, 24 h; procedure, shortened: as §2
Staphylococcus aureus [11] = test: Antibacterial activity against vancomycin-susceptible Staphylococcus aureus N315 harboring shuttle vector pYT3 after 24 hrs by agar dilution method; type: functional; conditions: N315, 24 h; procedure, shortened: as §1
Staphylococcus aureus [12] = test: Antibacterial activity against graSR gene knockout vancomycin-susceptible Staphylococcus aureus N315 after 24 hrs by agar dilution method; type: functional; conditions: N315, 24 h; procedure, shortened: as §2
Staphylococcus aureus [13] = test: Antibacterial activity against heterogeneous vancomycin-intermediate Staphylococcus aureus Mu3 harboring mutated graR gene after 48 hrs by agar dilution method; type: functional; conditions: Mu3, 48 h; procedure, shortened: as §1
Staphylococcus aureus [14] = test: Antibacterial activity against vancomycin-intermediate Staphylococcus aureus Mu50 after 24 hrs by agar dilution method; type: functional; conditions: Mu50, 24 h; procedure, shortened: as §2
Staphylococcus aureus [15] = test: Antibacterial activity against heterogeneous vancomycin-intermediate Staphylococcus aureus Mu3 harboring shuttle vector pYT3 after 24 hrs by agar dilution method; type: functional; conditions: Mu3, 24 h; procedure, shortened: as §1
Staphylococcus aureus [16] = test: Antibacterial activity against vancomycin-intermediate Staphylococcus aureus Mu50 after 48 hrs by agar dilution method; type: functional; conditions: Mu50, 48 h; procedure, shortened: as §2
Staphylococcus aureus [17] = test: Antibacterial activity against vancomycin-susceptible Staphylococcus aureus N315 after 24 hrs by agar dilution method; type: functional; conditions: N315, 24 h; procedure, shortened: as §2
Staphylococcus aureus [18] = test: Antibacterial activity against heterogeneous vancomycin-intermediate Staphylococcus aureus Mu3 after 24 hrs by agar dilution method; type: functional; conditions: Mu3, 24 h; procedure, shortened: as §2
Staphylococcus aureus [19] = test: Antibacterial activity against vancomycin-susceptible Staphylococcus aureus N315 after 48 hrs by agar dilution method; type: functional; conditions: N315, 48 h; procedure, shortened: as §2
Staphylococcus aureus [20] = test: Antibacterial activity against mutated graSR gene knockout vancomycin-susceptible Staphylococcus aureus N315 after 48 hrs by agar dilution method; type: functional; conditions: N315, 48 h; procedure, shortened: as §2
Staphylococcus aureus [21] = test: Antibacterial activity against mutated graR gene knockout heterogeneous vancomycin-intermediate Staphylococcus aureus Mu3 after 24 hrs by agar dilution method; type: functional; conditions: Mu3, 24 h; procedure, shortened: as §2
Staphylococcus aureus [22] = test: Antibacterial activity against mutated graR gene knockout vancomycin-susceptible Staphylococcus aureus N315 after 48 hrs by agar dilution method; type: functional; conditions: N315, 48 h; procedure, shortened: as §2
Staphylococcus aureus [23] = test: Antibacterial activity against mutated graR gene knockout vancomycin-susceptible Staphylococcus aureus N315 after 24 hrs by agar dilution method; type: functional; conditions: N315, 24 h; procedure, shortened: as §2
Staphylococcus aureus [24] = test: Antibacterial activity against vancomycin-susceptible Staphylococcus aureus N315 harboring intact graR gene after 24 hrs by agar dilution method; type: functional; conditions: N315, 24 h; procedure, shortened: as §1
Staphylococcus aureus [25] = test: Antibacterial activity against mutated graR gene knockout heterogeneous vancomycin-intermediate Staphylococcus aureus Mu3 after 48 hrs by agar dilution method; type: functional; conditions: Mu3, 48 h; procedure, shortened: as §2
Staphylococcus aureus [26] = test: Antibacterial activity against heterogeneous vancomycin-intermediate Staphylococcus aureus Mu3 harboring intact graR gene after 48 hrs by agar dilution method; type: functional; conditions: Mu3, 48 h; procedure, shortened: as §1
Staphylococcus aureus [27] = test: Antibacterial activity against heterogeneous vancomycin-intermediate Staphylococcus aureus Mu3 harboring mutated graR gene after 24 hrs by agar dilution method; type: functional; conditions: Mu3, 24 h; procedure, shortened: as §1
Staphylococcus aureus [28] = test: Antibacterial activity against heterogeneous vancomycin-intermediate Staphylococcus aureus Mu3 after 48 hrs by agar dilution method; type: functional; conditions: Mu3, 48 h; procedure, shortened: as §2
Staphylococcus aureus [29] = test: Antibacterial activity against vancomycin-susceptible Staphylococcus aureus N315 harboring complement system vraSR by agar dilution method

SMILES	MIC (Staphylococcus aureus [1]) [µg/mL]	MIC (Staphylococcus aureus [2]) [µg/mL]	MIC (Staphylococcus aureus [3]) [µg/mL]	MIC (Staphylococcus aureus [4]) [µg/mL]	MIC (Staphylococcus aureus [5]) [µg/mL]	MIC (Staphylococcus aureus [6]) [µg/mL]	MIC (Staphylococcus aureus [7]) [µg/mL]	MIC (Staphylococcus aureus [8]) [µg/mL]	MIC (Staphylococcus aureus [9]) [µg/mL]	MIC (Staphylococcus aureus [10]) [µg/mL]	MIC (Staphylococcus aureus [11]) [µg/mL]	MIC (Staphylococcus aureus [12]) [µg/mL]	MIC (Staphylococcus aureus [13]) [µg/mL]	MIC (Staphylococcus aureus [14]) [µg/mL]	MIC (Staphylococcus aureus [15]) [µg/mL]	MIC (Staphylococcus aureus [16]) [µg/mL]	MIC (Staphylococcus aureus [17]) [µg/mL]	MIC (Staphylococcus aureus [18]) [µg/mL]	MIC (Staphylococcus aureus [19]) [µg/mL]	MIC (Staphylococcus aureus [21]) [µg/mL]	further results
CCCCCCCCCC(=O)N[C@@H](Cc1c[nH]c2ccccc12)C(=O)N[C@H](CC(N)=O)C(=O)N[C@@H](CC(=O)O)C(=O)N[C@@H]1C(=O)NCC(=O)N[C@@H](CCCN)C(=O)N[C@@H](CC(=O)O)C(=O)N[C@H](C)C(=O)N[C@@H](CC(=O)O)C(=O)NCC(=O)N[C@H](CO)C(=O)N[C@@H]([C@H](C)CC(=O)O)C(=O)N[C@@H](CC(=O)c2ccccc2N)C(=O)O[C@@H]1C	3 (≈ 1.85 µM)	1 (≈ 0.617 µM)	2 (≈ 1.23 µM)	0.5 (≈ 0.309 µM)	0.5 (≈ 0.309 µM)	0.5 (≈ 0.309 µM)	1 (≈ 0.617 µM)	1 (≈ 0.617 µM)	0.5 (≈ 0.309 µM)	0.5 (≈ 0.309 µM)	0.5 (≈ 0.309 µM)	0.5 (≈ 0.309 µM)	3 (≈ 1.85 µM)	3 (≈ 1.85 µM)	1 (≈ 0.617 µM)	3 (≈ 1.85 µM)	0.5 (≈ 0.309 µM)	1 (≈ 0.617 µM)	0.5 (≈ 0.309 µM)	3 (≈ 1.85 µM)	MIC (Staphylococcus aureus [20]): 1 µg/mL (≈ 0.617 µM); MIC (Staphylococcus aureus [22]): 1 µg/mL (≈ 0.617 µM); MIC (Staphylococcus aureus [23]): 1 µg/mL (≈ 0.617 µM); MIC (Staphylococcus aureus [24]): 0.5 µg/mL (≈ 0.309 µM); MIC (Staphylococcus aureus [25]): 3 µg/mL (≈ 1.85 µM); MIC (Staphylococcus aureus [26]): 3 µg/mL (≈ 1.85 µM); MIC (Staphylococcus aureus [27]): 3 µg/mL (≈ 1.85 µM); MIC (Staphylococcus aureus [28]): 1 µg/mL (≈ 0.617 µM)
CN[C@H](CC(C)C)C(=O)N[C@H]1C(=O)N[C@@H](CC(N)=O)C(=O)N[C@H]2C(=O)N[C@H]3C(=O)N[C@H](C(=O)N[C@H](C(=O)O)c4cc(O)cc(O)c4-c4cc3ccc4O)[C@H](O)c3ccc(c(Cl)c3)Oc3cc2cc(c3O[C@@H]2O[C@H](CO)[C@@H](O)[C@H](O)[C@H]2O[C@H]2C[C@](C)(N)[C@H](O)[C@H](C)O2)Oc2ccc(cc2Cl)[C@H]1O [VANCOMYCIN]																8 (≈ 5.52 µM)				3 (≈ 2.07 µM)	MIC (Staphylococcus aureus [29]): ≥ 4 µg/mL
Cc1onc(-c2ccccc2)c1C(=O)N[C@@H]1C(=O)N2[C@@H]1SC(C)(C)[C@@H]2C(=O)O [OXACILLIN]	1020 (≈ 2550 µM)	0.25 (≈ 0.623 µM)	> 1020	16 (≈ 39.9 µM)	1020 (≈ 2550 µM)	1 (≈ 2.49 µM)	0.5 (≈ 1.25 µM)	0.25 (≈ 0.623 µM)	4 (≈ 9.96 µM)	1020 (≈ 2550 µM)	4 (≈ 9.96 µM)	4 (≈ 9.96 µM)	1020 (≈ 2550 µM)	512 (≈ 1280 µM)	1020 (≈ 2550 µM)	512 (≈ 1280 µM)	2 (≈ 4.98 µM)	1020 (≈ 2550 µM)	8 (≈ 19.9 µM)	1020 (≈ 2550 µM)	MIC (Staphylococcus aureus [20]): 0.5 µg/mL (≈ 1.25 µM); MIC (Staphylococcus aureus [22]): 4 µg/mL (≈ 9.96 µM); MIC (Staphylococcus aureus [23]): 2 µg/mL (≈ 4.98 µM); MIC (Staphylococcus aureus [24]): 0.5 µg/mL (≈ 1.25 µM); MIC (Staphylococcus aureus [25]): 1020 µg/mL (≈ 2550 µM); MIC (Staphylococcus aureus [26]): 1020 µg/mL (≈ 2550 µM); MIC (Staphylococcus aureus [27]): 1020 µg/mL (≈ 2550 µM); MIC (Staphylococcus aureus [28]): > 1020 µg/mL

Reference: ChEMBL document CHEMBL1152988, “Mutated response regulator graR is responsible for phenotypic conversion of Staphylococcus aureus from heterogeneous vancomycin-intermediate resistance to vancomycin-intermediate resistance” (2008)
